Screening data: PubChem BioAssay, several laboratories
ROMK mod: human ROMK K+ channel modulation, primary screen; 2% of 130,000 active; Tet-inducible ROMK, thallium flux fluorescence; actives lie on both sides; B-score at 10 µM; AID 1918; P48048;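 active = signal ratio slope over the read window, or its plate-corrected B-score, at least 3 SD from the plate mean, either direction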;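 note: B-score of the F/F0 ratio slope over 7 to 12 s after thallium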
MT stabilizer: microtubule stabilizers in HeLa cells; HeLa tubulin immunostaining HCS, 24 h; share of cells brighter than vehicle mean+2SD; 0.83% of 200,000 active; % tubulin-high responders, % at 10 µM;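 active = plate Z-score above 3 for both tubulin-high and condensed-nucleus cell shares, with cell loss under 80%, at 10 µM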;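 note: anti alpha tubulin signal scored within the nucleus-defined area of each cell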
KCC2 mod: KCC2 (human) Cl- transport modulation. Q9H2X9. KCC2 cells, thallium flux FluoZin-2 fluorescence. B-score of Tl+ flux slope (higher = more flux/activation; lower = inhibition) at 10 µM. 2.2% of 190,000 active. AID 1456;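 active = thallium flux slope and its plate-corrected score both differing from the plate sample mean at a set confidence after two filtering rounds, in either direction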;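 note: slope of fluorescence scaled to starting intensity during 10 to 20 s after thallium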
Target sequence (Q9H2X9 whole entry, looked up): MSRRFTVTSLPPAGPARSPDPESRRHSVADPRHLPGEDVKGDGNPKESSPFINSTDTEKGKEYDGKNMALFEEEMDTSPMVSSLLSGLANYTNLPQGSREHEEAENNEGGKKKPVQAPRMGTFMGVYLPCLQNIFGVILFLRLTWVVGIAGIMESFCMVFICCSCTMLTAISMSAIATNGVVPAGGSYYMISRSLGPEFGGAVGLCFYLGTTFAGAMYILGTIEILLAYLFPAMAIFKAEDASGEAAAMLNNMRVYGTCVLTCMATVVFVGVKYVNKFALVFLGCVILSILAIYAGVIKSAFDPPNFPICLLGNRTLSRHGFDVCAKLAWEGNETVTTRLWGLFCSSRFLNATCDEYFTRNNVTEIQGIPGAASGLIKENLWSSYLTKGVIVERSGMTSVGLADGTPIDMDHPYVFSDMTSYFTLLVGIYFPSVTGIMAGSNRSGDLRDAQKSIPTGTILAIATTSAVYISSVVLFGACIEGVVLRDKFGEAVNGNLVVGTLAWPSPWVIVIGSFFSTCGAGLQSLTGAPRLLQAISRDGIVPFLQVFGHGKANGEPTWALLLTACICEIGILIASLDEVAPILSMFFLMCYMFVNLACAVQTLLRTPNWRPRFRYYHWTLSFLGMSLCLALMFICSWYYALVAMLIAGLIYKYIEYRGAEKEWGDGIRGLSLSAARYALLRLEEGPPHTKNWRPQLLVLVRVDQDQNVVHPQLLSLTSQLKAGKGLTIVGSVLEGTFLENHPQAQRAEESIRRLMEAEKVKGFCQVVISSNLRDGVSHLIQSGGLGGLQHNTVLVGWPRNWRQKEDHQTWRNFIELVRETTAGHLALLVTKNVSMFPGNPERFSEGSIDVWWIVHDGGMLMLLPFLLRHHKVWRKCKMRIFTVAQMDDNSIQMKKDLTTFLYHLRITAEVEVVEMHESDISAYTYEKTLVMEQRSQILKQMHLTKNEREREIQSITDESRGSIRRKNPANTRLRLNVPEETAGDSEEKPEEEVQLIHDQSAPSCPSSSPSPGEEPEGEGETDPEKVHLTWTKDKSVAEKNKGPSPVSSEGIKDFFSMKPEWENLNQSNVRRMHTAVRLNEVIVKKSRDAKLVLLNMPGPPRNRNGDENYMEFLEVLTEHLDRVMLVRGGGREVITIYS
bCat nuc transl: alters nuclear translocation of beta-catenin in HeLa cells. AID 1665. 0.3% of 190,000 active. nuclear translocation activity, % at 5 µM. immunofluorescence imaging;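 active = nuclear translocation activity above 50% at 5 µM, with a well cell count of 50 or more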;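 note: per-cell ratio of nuclear to cytoplasmic median beta-catenin stain intensity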
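Assay system: human HeLa cells, native beta-catenin; doses: 5 µM primary, 0.02–20 µM confirmation; incubation: compound treatment 24 h, 37°C, 5% CO2; technique: fluorescence imaging of beta-catenin antibody stain plus DAPI; measure: % activation, nuclear-to-cytoplasmic median beta-catenin signal ratio per cell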
Redox H2O2 prof: compounds producing H2O2 with reducing agent – biochemical, NIH compound library profiling, artefact control for MLSCN library redox annotation, primary screen | DTT-dependent redox cycling H2O2, phenol red/HRP absorbance; 100% = 100 µM peroxide control, 0% = buffer | activation, % at 10 µM | 0.03% of 200,000 active;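 active = activation of at least 50% relative to the plate's high and low controls in the primary single-dose screen; inactive = activation below 50%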;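 note: compound incubated with DTT at 0.8 mM final as the reducing agent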
ROMK hit retest: human ROMK channel modulation, retest confirmation | ROMK thallium flux, fluorescence ratio; stronger effect = lower value | normalized thallium flux (F/F0 slope) at 10 µM | shares compounds with ROMK mod | 54% of 3,000 active | AID 1917;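 active = Flux at 10 µM at least 3 SD below or above vehicle control mean in one or both replicates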
Numbers stand for hits; . = inactive; ? = inconclusive; / = no result shown. Shown are actives, neighbours in structure and some others; about 3.7% of the full set was active somewhere.

SMILES | ROMK mod | MT stabilizer | KCC2 mod | bCat nuc transl | Redox H2O2 prof | ROMK hit retest
CCOC(=O)CSc1nc2cc(OCC)ccc2cc1C#N | / | . | . | . | . | /
CCN(CC)c1ccc(C=Nc2ccc(N(C)C)cc2)c(O)c1 | -2.7 | . | . | . | . | ?
O=C1c2[nH]nc(-c3ccccc3O)c2C(c2cccc(Cl)c2)N1CC1CCCO1 (stereo not drawn) | -2.42 | . | / | . | . | 0.0521
OC1(c2ccccc2)CCN(Cc2ccccc2)C2CCCCC21 (stereo not drawn) | -4.48 | . | . | . | . | 0.0669
c1ccc(-c2nc(NCCCn3ccnc3)c3ccccc3n2)cc1 | -3.6 | . | . | . | . | 0.06
O=C(Nc1nc(=S)ss1)c1c(F)cccc1F | / | . | . | / | . | /
CCNC(=O)NC(=O)COC(=O)CCCSc1nc2ccccc2[nH]1 | / | . | . | . | . | /
CCNC(=O)CC1C(=O)N(C)C(=S)N1NC(=O)c1ccc(Cl)cc1 (stereo not drawn) | / | . | . | . | . | .
S=C(NCc1ccccn1)Nc1ccccc1 | . | . | . | . | . | /
O=C(CSc1nnc(-c2c[nH]c3ccccc23)o1)N1c2ccccc2CCc2ccccc21 | / | . | . | . | . | /
N#CC1=C(N)N(c2ccccc2)C(c2cccc([N+](=O)[O-])c2)C1(C#N)C#N (stereo not drawn) | / | . | . | . | . | 0.037
Cc1ccsc1/C=N/Nc1nc(Cl)c(Cl)cc1Cl | / | . | . | . | . | /
CC1CCCCN1C(=O)Cn1cc(/C=C2/C(=O)Nc3ccccc32)c2ccccc21 (stereo not drawn) | / | . | . | . | . | .
COc1ccc2[nH]c(=O)c(CN(C(=O)NC3CCCCC3)C3CCCC3)cc2c1 | -2.84 | . | / | . | . | .
Cc1oc(-c2cccc(C(F)(F)F)c2)nc1CN1CCOCC1 | . | . | . | . | . | /
O=C(Cc1cccc2ccccc12)N/N=C/c1ccncc1 | -6.59 | . | . | . | . | .
O=C(Cn1cc(C(F)(F)F)cc(Cl)c1=O)Nc1cc(S(=O)(=O)N2CCOCC2)ccc1Cl | / | . | . | . | . | /
CC(=O)N1CCN(c2ccc([N+](=O)[O-])cc2)CC1 | . | . | . | . | . | /
NNC(=O)c1cc2c(N3CCC(Cc4ccccc4)CC3)ncnc2s1 | -4.52 | . | . | . | . | .
O=C(O)COc1ccccc1/C=N/NC(=O)CSc1nc2ccccc2n1Cc1ccccc1Cl | / | / | / | . | / | /
CCNc1nc(NCC)n2c(SCC(=O)c3ccccc3Cl)nnc2n1 | . | . | . | . | . | /
O=C(Nc1cc(S(=O)(=O)N2CCCCC2)ccc1O)c1ccccc1NS(=O)(=O)c1ccc(F)cc1 | 3.31 | . | . | . | . | .
CCSc1nc2sc3c(c2c2nnc(SCC(=O)NCc4ccco4)n12)CCCC3 | . | . | . | / | . | .
Cc1nc(SCC(=O)N(C)Cc2ccco2)c2c(C)c(C)sc2n1 | / | . | . | . | . | .
CC(C)C1CC(CCNCc2ccc(N(C)C)cc2)(c2ccccc2)CCO1 (stereo not drawn) | / | . | . | . | . | 0.048
SMILES | ROMK mod | MT stabilizer | KCC2 mod | bCat nuc transl | Redox H2O2 prof | ROMK hit retest
CCOC(=O)c1cc2c(nc1NC(=S)Nc1ccccc1)CC(C)(C)OC2 | / | . | . | . | . | /
COc1ccc(CC(=O)Nc2c3c(nn2-c2ccccc2C)CS(=O)C3)cc1 (stereo not drawn) | . | . | . | . | . | /
CCOC(=O)N1CCC(NC(=O)C2=CCN(S(=O)(=O)c3ccc(OC)cc3)CC2)CC1 | . | / | . | . | / | /
CC(=O)N1C(C(=O)O)CSC1c1ccc(C)cc1 (stereo not drawn) | / | . | . | / | . | .
O=P(c1ccccc1)(c1ccccc1)C(O)c1ccncc1 (stereo not drawn) | . | . | / | . | . | /
COC(=O)CCNCCSc1nnc(-c2ccco2)n1Cc1ccccc1 | / | / | . | . | / | /
Cc1ccc(S(=O)(=O)NCCC2(C(C)C)CCOC(C)(C)C2)cc1 (stereo not drawn) | . | . | . | . | . | /
O=C(NC(=S)NCC1CCCO1)c1ccccc1Br (stereo not drawn) | . | . | . | . | . | /
Nc1ccc2c(c1)Oc1ccccc1C=C2 | -3.17 | . | . | . | . | .
O=C1COc2ccc(C(=O)COC(=O)Cc3ccsc3)cc2N1 | . | . | . | . | . | /
O=C(/C(=C/c1ccncc1)n1ccnc1)c1ccc(Cl)cc1Cl | -7.9 | / | . | . | / | 0.03
O=C(C[n+]1cc(-c2ccc(Cl)cc2)n2c1CCC2)Nc1nc(-c2ccc(F)cc2)cs1 | -5.8 | / | . | . | / | 0.051
O=S(=O)(/N=C(/Nc1cccc2ccccc12)c1ccccc1)c1cccs1 | / | . | . | . | . | 0.06
CC(=N/O)/C(C)=N\NC(=O)c1ccccn1 | -3.88 | . | . | . | . | .
CCCN(CCC)c1cc(Cl)nc(N)n1 | . | . | . | . | . | /
CCOC(=O)NC(Nc1sc2c(c1C(=O)OC)CCN(C)C2)(C(F)(F)F)C(F)(F)F | . | . | . | . | . | .
Cc1ccc(CSC(Nc2ccc(F)cc2)=C(C#N)C#N)cc1 | . | . | . | . | . | .
NC(=O)c1ccc(NC(=O)COC(=O)C2(c3ccccc3F)CCCC2)cc1 | -12.8 | . | . | . | . | .
Cn1c(N)c(C(=O)COC(=O)c2cccnc2Cl)c(=O)n(C)c1=O | / | . | . | . | . | .
COc1cccc(CNS(=O)(=O)/C=C/c2ccc3c(c2)OCO3)c1 | / | . | . | . | . | /
CCCCSCCCNC(=O)Nc1ccc(C)c(C)c1 | . | . | . | . | . | /
CN(C)C(CNC(=O)c1cccc(OC(F)F)c1)c1ccco1 (stereo not drawn) | 1.1 | . | . | / | / | .
CCOc1ccc(NC(=O)CCN2CCN(S(=O)(=O)c3cc(Cl)ccc3OC)CC2)cc1 | -2.4 | . | / | . | . | 0.062
CCn1c(COc2ccc(C)cc2)nnc1SCC(=O)NCc1ccco1 | . | . | . | . | . | /
CC(C)(C)N(NC(=O)Nc1ccc(Cl)c(Cl)c1)C(=O)c1ccccc1 | / | . | . | . | . | .
SMILES | ROMK mod | MT stabilizer | KCC2 mod | bCat nuc transl | Redox H2O2 prof | ROMK hit retest
O=C(C[n+]1cc(-c2ccc(Cl)cc2)n2c1CCCCC2)c1ccccc1 | / | / | . | . | / | /
Cc1ccc(S(=O)(=O)Nc2ccccc2C(=O)NCc2cccnc2)cc1 | 2.8 | . | . | . | . | .
CCOC(=O)COc1c(Br)cc(/C=C2\SC(=O)N(CC(=O)N3CCCC3)C2=O)cc1OC | -4.7 | . | . | / | . | 0.057
COc1cccc(-n2cc(CN(C)Cc3nc(Cc4cccc(F)c4)no3)cn2)c1 | . | . | . | . | . | /
COc1ccc(C(=O)NCCSC2CCCCC2)cc1 | -2.2 | . | . | . | . | ?
Cc1cccc(C)c1OCC(=O)N(Cc1ccc(N(C)C)cc1)C1CCS(=O)(=O)C1 (stereo not drawn) | / | / | . | . | / | /
Cc1ccc(C2=NOC(=O)/C2=C\c2ccc(C)o2)cc1 | -3.7 | / | . | . | / | 0.039
